A selection: hits, their analogues and other compounds. The true share with any hit is near 2.9%.
VIM-2 inhibitor = VIM-2 metallo-beta-lactamase inhibitors, primary screen, biochemical, epi-absorbance readout, Pseudomonas aeruginosa enzyme; purified VIM-2, nitrocefin hydrolysis, epi-absorbance fluorescence; inhibition, % at 5.6 µM; 0.89% of 290,000 active;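 active = inhibition above the mean of all tested compounds plus 3 SD, cutoff set per screening run, cut at about 7.5% in these data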;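 note: red hydrolysis product quenches plate fluorescence so inhibitors raise well fluorescence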
NALP1 inh = NALP1 inflammasome inhibitors in reconstituted yeast, colorimetric, S. cerevisiae, triplicate retest; S. cerevisiae NALP1/ASC/caspase-1 growth, X-gal OD620, 72 h; 0.61% of 280,000 active; inhibition, % at 10 µM; in the data active = inhibition mostly above about 24%, no sharp cut-off; inactive = mostly below about 32%
DNA FID counter = compounds displacing fluorescent DNA intercalator, primary screen, artefact control for HCV NS3 helicase inhibitor project, biochemical, FID fluorescence; DNA fluorescent intercalator displacement; inhibition, % at 7.9 µM; 0.17% of 290,000 active; in the data active = inhibition above about 37%;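 note: higher means more ethidium bromide displaced from hairpin DNA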
UBC9 SUMO inh = inhibitors of in vitro SUMOylation cascade, primary screen, biochemical, HTRF, uHTS; HTRF SUMOylation assay, SAE1/SAE2 + UBC9; inhibition, % at 35 µM; 0.36% of 290,000 active; AID 2006, 2009; in the data active = inhibition above about 50%, passing the limit was not always enough
Target sequence (P63279 whole entry, looked up): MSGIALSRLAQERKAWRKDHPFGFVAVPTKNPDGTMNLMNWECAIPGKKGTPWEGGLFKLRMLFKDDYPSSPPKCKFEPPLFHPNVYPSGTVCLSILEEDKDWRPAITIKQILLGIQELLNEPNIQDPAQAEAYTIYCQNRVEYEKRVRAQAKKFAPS
Mot1-301 SUMO = yeast Mot1-301 growth rescue at high temperature, primary screen, SUMOylation pathway inhibitor project, S. cerevisiae, ATP luminescence, 38.5C | S. cerevisiae Mot1-301 growth rescue; percent above DMSO median, 100 means doubled | growth rescue, % at 18.8 µM | 1% of 320,000 active | AID 2716, 2010;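 active = every valid replicate shows activation above 250% relative to neutral control wells; inactive = the rest, any valid replicate at or below 250%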
IMP-1 inhibitor = IMP-1 metallo-beta-lactamase inhibitors, primary screen, biochemical, epi-absorbance readout, Pseudomonas aeruginosa enzyme | purified IMP-1, nitrocefin hydrolysis, epi-absorbance fluorescence | inhibition, % at 5.6 µM | metallo-beta-lactamase IMP-1 (Pseudomonas aeruginosa) | 0.45% of 290,000 active;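 active = inhibition above the mean plus 3 SD of all compounds in the same screening run, cut at about 4.5% in these data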
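System: Purified IMP-1 | Read-out basis: Percent enzyme inhibition | Controls: IMP-1 with DMSO as 0%, enzyme-free DMSO as 100% | Replicates: One well per compound | Doses: 5.6 µM nominal single concentration | Detection: Epi-absorbance fluorescence, 480 nm excitation, 530 nm emission | Incubation: 25 °C, 15 min preincubation, 25 min reaction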
Each line names hits and unclear results; the compound was inactive in the other large screens.

O=C(Oc1ccc[nH]c1=O)c1cccc(Cl)c1	UBC9 SUMO inh 100
O=C(CSC1=NCCS1)Nc1cccc(F)c1	none
Cc1c(C(=O)O)cccc1-c1ccc(/C=N/n2cnnc2)o1	none
CCc1cc(=O)oc2cc(C)cc(OCC(=O)NCc3cccnc3)c12	none
Cc1cc(NC(=O)c2cccnc2)ccc1Br	none
Cc1ccc(C)c(SCC(=O)Nc2cccnc2Cl)c1	NALP1 inh 33 (no result: Mot1-301 SUMO)
Cc1ccc(NC(=S)N2CCN(C(=O)c3ccccc3)CC2)c(C)c1	Mot1-301 SUMO 440
Oc1cccc2ccc[n+](CC(O)Cn3c4ccccc4c4ccccc43)c12 (stereo not drawn)	DNA FID counter 39
O=c1[nH]c(CN2CCOCC2)nc2ccccc12	NALP1 inh 24.0
C[C@H](O)[C@@]1(O)CC[C@H]2[C@@H]3CC[C@@H]4C[C@H](O)CC[C@]4(C)[C@H]3CC[C@@]21C	none (no result: VIM-2 inhibitor, NALP1 inh, DNA FID counter, UBC9 SUMO inh, IMP-1 inhibitor)
CCOc1ccc(CNC(=O)CCn2c(=O)oc3ccccc32)cc1OC	none
Cc1ccc(-c2cc(C(=O)NCCN3CCOCC3)no2)cc1	IMP-1 inhibitor 10.3
CCc1nnc(NC(=O)CSc2nc3cccnc3n2Cc2ccccc2)s1	Mot1-301 SUMO 305.4
COC(=O)c1ccccc1NC1=C/C(=N\S(=O)(=O)c2ccc(C(=O)O)cc2)c2ccccc2C1=O	UBC9 SUMO inh 92
O=C(NCc1ccco1)C1CCCN(S(=O)(=O)c2ccc(Br)cc2)C1 (stereo not drawn)	none
CN(CC(=O)Nc1ccc(F)cc1)C(=O)c1ccncc1	none
Cc1[nH]nc(N)c1-c1ccc(Cl)cc1	Mot1-301 SUMO 287
O=C(c1cccc([N+](=O)[O-])c1)c1ccc2[nH]c(=O)[nH]c2c1	IMP-1 inhibitor 29
Cc1ccc(Cn2c(N3CCNCC3)nc3c2c(=O)[nH]c(=O)n3C)cc1	IMP-1 inhibitor 27
C/C(=N\Nc1ccc([N+](=O)[O-])cc1)c1cccc(N)c1	none
Nc1c(C(=O)Nc2ccccc2F)sc2nc(-c3ccco3)ccc12	UBC9 SUMO inh 57
O=C(Oc1cccc2c(=O)[nH]ccc12)c1ccccc1	none
CCCOc1ccc(C(=O)C(CN2CCCC2)c2ccccc2)cc1 (stereo not drawn)	NALP1 inh 59.7
Cc1cc(O)c(C(C)C)cc1N=Nc1ccccc1C(=O)O	NALP1 inh 38
O=C1NCC(c2ccccc2)C1C(=O)N/N=C\c1ccc(-c2ccc(Cl)c(Cl)c2)o1 (stereo not drawn)	none
COc1ccc(N=Cc2sc(O)c3ccccc23)cc1	IMP-1 inhibitor 8.3
OC(COc1ccc(CNCCc2ccc(C(F)(F)F)cc2)cc1)CN1CCCCC1 (stereo not drawn)	DNA FID counter 42
COc1ccc(/C=N/n2c(SC)nnc2-c2ccccc2)c(OC)c1OC	VIM-2 inhibitor 23 (no result: Mot1-301 SUMO)
Cc1ccc(-c2cc(-c3ccccc3O)nc(N/N=C/c3cccnc3)n2)cc1	UBC9 SUMO inh 53
CCc1cc(=O)oc2c(C)c(OCC(=O)NCCCN3CCCC3=O)ccc12	none
CCn1c(=O)c(CCC(=O)NCCN2CCOCC2)c(C)c2c(C)nn(-c3ccccc3)c21	VIM-2 inhibitor 9.6
COc1ccc(OCc2nc(N)nc(Nc3ccccc3OC)n2)cc1	IMP-1 inhibitor 5.4 (no result: Mot1-301 SUMO)
O=C(CSc1ccc2nnc(-c3cccnc3)n2n1)Nc1ccccc1C(F)(F)F	Mot1-301 SUMO 298
CCC(CC)N=C1NS(=O)(=O)c2cc([N+](=O)[O-])ccc21	none
COc1ccc(NC(=O)c2ccc(-c3ccc([N+](=O)[O-])cc3)o2)cc1	none
O=C(O)CC/C(=C\c1ccc(N2CCOCC2)c([N+](=O)[O-])c1)c1nc2ccccc2s1	none (no result: Mot1-301 SUMO)
COCCNC(=O)C1CCCN(S(=O)(=O)c2ccc3c(c2)CC(C)N3C(=O)C2CC2)C1 (stereo not drawn)	none
COc1ccc(NC(=O)CCS(=O)(=O)c2ccc3c(c2)oc(=O)n3C)cc1	none
CCCCOc1ccc(C(=O)C(CN2CCOCC2)c2ccccc2)cc1 (stereo not drawn)	none
Cc1nn(CC(=O)NCCC2=CCCCC2)c(C)c1[N+](=O)[O-]	none (no result: VIM-2 inhibitor, NALP1 inh, DNA FID counter, UBC9 SUMO inh, IMP-1 inhibitor)
O=C(C[n+]1cc(-c2ccc(Cl)cc2)n2c1CCCCC2)c1ccccc1	none
CC(C)[C@H](NC(=O)c1ccccc1)C(=O)OCC(=O)NCc1ccc2c(c1)OCO2	none (no result: VIM-2 inhibitor, NALP1 inh, DNA FID counter, UBC9 SUMO inh, IMP-1 inhibitor)
O=C(CN1C(=O)NC2(CCCCCC2)C1=O)N1CCCCC1	none (no result: VIM-2 inhibitor, NALP1 inh, DNA FID counter, UBC9 SUMO inh, IMP-1 inhibitor)
COC(=O)c1ccc(NS(=O)(=O)c2ccc(Cl)cc2)o1	none
Cc1ccc(-c2nnn(C/C(N)=N/O)n2)cc1	none
CCOc1cc(CNC(C)(C)C)ccc1OCC(=O)Nc1cccc(C(F)(F)F)c1	DNA FID counter 38
CC1(C)Cc2c(sc(NC(=O)C(=O)NCCCN3CCOCC3)c2C(N)=O)CO1	none
Cc1c(CBr)[n+](=O)c2c(n1[O-])C(Br)CCC2Br (stereo not drawn)	NALP1 inh 42
O=C1C2CCCN2C(c2ccc(F)c(F)c2)N1c1cccc(Cl)c1 (stereo not drawn)	NALP1 inh 43.7
CSc1ccccc1C(=O)Nc1ccccc1C(=O)N1CCCC1	none
COc1ccc(C(=O)C[n+]2cccc3cc(C)ccc32)cc1	IMP-1 inhibitor 5.9 (no result: NALP1 inh)
Cc1nnc(NC(=O)c2ccccc2Br)s1	Mot1-301 SUMO 302
CCOCCCNCc1ccc(OCc2ccccc2Cl)cc1	NALP1 inh 51.9
CCOC(=O)C1(Cc2ccccc2C(F)(F)F)CCN(CC(O)CO)CC1 (stereo not drawn)	none
CC1=NNC(=O)/C1=C\c1cn(-c2ccccc2)nc1-c1cccs1	NALP1 inh 65
CN(C)S(=O)(=O)Nc1ccc(NS(=O)(=O)N(C)C)c(S(=O)(=O)c2ccccc2)c1	NALP1 inh 27
COc1ccccc1C(=O)OCC(=O)NC(C)CCc1ccccc1 (stereo not drawn)	none
O=C(O)CS(=O)(=O)c1ccc(C(F)(F)F)cn1	none
COc1ccc(N2CCN(C(=O)c3oc4c(c3C)C(=O)CCC4)CC2)cc1	none
CCOC(=O)N1CCN(C(=O)c2ccc3c(c2)NC(=O)/C(=C/c2ccccc2)S3)CC1	none (no result: UBC9 SUMO inh)
CS(=O)(=O)N1CCN(C(=O)CCC2CCCC2)CC1	Mot1-301 SUMO 332.4
O=C(C(=O)N1CCCCCC1)c1c[nH]c2ccccc12	none

Screening data: PubChem BioAssay, several laboratories
